In ChEMBL document CHEMBL1124429, “Heterocyclic analogues of benzamide antiarrhythmic agents” (J Med Chem, 1989):
Several values for one entry are separate records, joined by “and”; a condition that tells them apart may be missing. Equal values may be shown once.

How the values were obtained:
[1] = organism: Canis familiaris; assay: Percent change from control in the rate of rise of phase 0 of the action potential at 10 uM concentration on Canine Purkinje fibers.; parameters: species or system Canis lupus familiaris, Purkinje fiber; conditions: dog, in vitro
[2] = organism: Canis familiaris; assay: Maximum Percent change from control in the rate of rise of phase 0 of the action potential at 100 uM concentration on Canine Purkinje fibers.; type: Canis lupus familiaris, Purkinje fiber; conditions: dog, in vitro
How it was run: (§1)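 Isolated canine Purkinje fibers were superfused with physiological saline gassed with 95% O2/5% CO2 (pH 7.35–7.40) at 36 ± 0.5 °C. Paced at 1.0 Hz with 2-ms pulses at twice diastolic threshold. After up to 1 h stabilization, compounds were tested over 10^-8 to 10^-3 M, 30 min per concentration, one compound per fiber, with vehicle controls. Intracellular microelectrodes (3 M KCl) recorded Vmax and APD95; maximum percent change from control is reported with its concentration.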

[3] = organism: Canis familiaris; assay: Maximum Percent change from control in the rate of rise of phase 0 of the action potential at 30 uM concentration on Canine Purkinje fibers.; parameters: species or system Canis lupus familiaris, Purkinje fiber; conditions: dog, in vitro; how it was run: as §1
[4] = organism: Canis familiaris; assay: Maximum percent change in conduction time (CT) at 100 uM concentration tested on Canine ventricular muscle fibre; type: functional, Canis lupus familiaris, Muscle tissue
How it was run: (§2)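 Canine right ventricular papillary muscle strips were superfused at 36 ± 0.5 °C with saline gassed with 95% O2/5% CO2. Diastolic threshold was found with 2-ms stimuli at 4000 ms cycle length, then pacing at 4× threshold for 60 min equilibration. FRP was measured at 1000 ms cycle length by S1-S2 premature stimulus after every tenth S1. Conduction time came from a bipolar electrogram. Various compound concentrations were tested, one compound per strip, with vehicle controls. Percent change from control was taken at 10 µM, or the maximum change with its concentration; for N ≥ 3, mean with range.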

[5] = organism: Canis familiaris; assay: Percent change from control in conduction time (CT) at 10 uM concentration tested on Canine ventricular muscle fibre.; M is minimal(<10% change in CT); type: functional; conditions: Canis lupus familiaris, Muscle tissue; how it was run: as §2
[6] = organism: Canis familiaris; assay: Maximum percent change in repolarization at 0.1 uM concentration on Canine Purkinje fibers.; type: functional, Canis lupus familiaris, Purkinje fiber; how it was run: as §1
[7] = organism: Canis familiaris; assay: Maximum percent change in repolarization at 1 uM concentration on Canine Purkinje fibers.; type: functional, Canis lupus familiaris, Purkinje fiber; how it was run: as §1
[8] = organism: Canis familiaris; assay: Maximum percent change in repolarization at 30 uM concentration on Canine Purkinje fibers.; type: functional, Canis lupus familiaris, Purkinje fiber; how it was run: as §1
[9] = organism: Canis familiaris; assay: Percent change in repolarization at 10 Purkinje fibers.; value ranges from 3-7; type: functional, Canis lupus familiaris, Purkinje fiber
How it was run: (§3)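 Canine Purkinje fibers were held in oxygenated (95% O2–5% CO2) physiological saline, pH 7.35–7.40, at 36 ± 0.5 °C and paced at 1.0 Hz with 2-ms pulses at twice diastolic threshold. Intracellular microelectrodes (3 M KCl) recorded Vmax and APD95 simultaneously. After up to 1 h of stabilization, compounds were tested from 10^-8 to 10^-3 M with 30 min per concentration. One compound per fiber, with vehicle controls. For N ≥ 3, values are the mean with the range.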

[10] = organism: Canis familiaris; assay: Percent change from control in the functional refractory period (FRP) at 10 uM conc. on Canine ventricular muscle fibre.; parameters: species or system Canis lupus familiaris, Muscle tissue; how it was run: as §2
[11] = organism: Cavia porcellus; assay: Concentration of compound which gives a 20% decrease in contractile force was tested on papillary muscle of guinea pig, activity was expressed as EC-20; NR is not reached..; type: functional; conditions: Muscle tissue
How it was run: (§4)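 Contractile force measured in an isolated cardiac muscle preparation. Value is the concentration giving a 20% decrease in force of contraction. NR marks that this decrease was not reached. Values come from individual experiments; for N ≥ 3, the mean is given with the range.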

[12] = organism: Canis familiaris; assay: Percent change from control in the rate of rise of phase 0 of the action potential at 10 uM concentration on Canine Purkinje fibers.; value ranges from -21- -37; type: organism-based, Canis lupus familiaris, Purkinje fiber; conditions: dog, in vitro
[13] = Maximum Percent change from control in the rate of rise of phase 0 of the action potential at 100 Purkinje fibers.; type: tissue-based, Purkinje fiber; how it was run: as §1
[14] = organism: Canis familiaris; assay: Maximum Percent change from control in the rate of rise of phase 0 of the action potential at 10 uM concentration on Canine Purkinje fibers.; type: functional, Canis lupus familiaris, Purkinje fiber; conditions: dog, in vitro; how it was run: as §1
[15] = organism: Canis familiaris; assay: Maximum percent change in conduction time (CT) at 10 uM concentration tested on Canine ventricular muscle fibre; value ranges from -12 - -5; type: functional, Canis lupus familiaris, Muscle tissue; how it was run: as §2
[16] = organism: Canis familiaris; assay: Percent change from control in conduction time (CT) at 10 uM concentration tested on Canine ventricular muscle fibre.; value ranges from -12 - -5; type: functional, Canis lupus familiaris, Muscle tissue; how it was run: as §2
[17] = organism: Canis familiaris; assay: Maximum percent change in repolarization at 100 uM concentration on Canine Purkinje fibers.; type: functional, Canis lupus familiaris, Purkinje fiber; how it was run: as §1
[18] = organism: Canis familiaris; assay: Maximum percent change in repolarization at 10 uM concentration on Canine Purkinje fibers.; type: functional, Canis lupus familiaris, Purkinje fiber; how it was run: as §1
[19] = organism: Canis familiaris; assay: Percent change in repolarization at 10 Purkinje fibers; value ranges from -11- -25.; type: functional, Canis lupus familiaris, Purkinje fiber; how it was run: as §3
[20] = organism: Canis familiaris; assay: Maximum percent change in functional refractory period(FRP) of compound (10 uM) was tested from individual experiment on Canine ventricular muscle fibre.; parameters: species or system Canis lupus familiaris, Muscle tissue; how it was run: as §2
[21] = organism: Canis familiaris; assay: Percent change from control in the functional refractory period (FRP) at 10 uM conc. on Canine ventricular muscle fibre.; value ranges from -1-20; parameters: species or system Canis lupus familiaris, Muscle tissue; how it was run: as §2
[22] = organism: Canis familiaris; assay: Maximum percent change in functional refractory period (FRP) at 100 uM on Canine ventricular muscle fibre.; parameters: species or system Canis lupus familiaris, Muscle tissue; how it was run: as §2
[23] = organism: Cavia porcellus; assay: Concentration of compound which gives a 20% decrease in contractile force was tested on papillary muscle of guinea pig, activity was expressed as EC-20.; type: functional; conditions: Muscle tissue; how it was run: as §4
[24] = organism: Canis familiaris; assay: Percent change from control in the rate of rise of phase 0 of the action potential at 10 uM concentration on Canine Purkinje fibers.; value ranges from -17.0-2.0; parameters: species or system Canis lupus familiaris, Purkinje fiber; conditions: dog, in vitro
[25] = organism: Canis familiaris; assay: Maximum Percent change from control in the rate of rise of phase 0 of the action potential at 0.1 uM concentration on Canine Purkinje fibers.; parameters: species or system Canis lupus familiaris, Purkinje fiber; how it was run: as §1
[26] = organism: Canis familiaris; assay: Maximum percent change in conduction time (CT) at 0.1 uM concentration tested on Canine ventricular muscle fibre; type: functional, Canis lupus familiaris, Muscle tissue; how it was run: as §2
[27] = organism: Canis familiaris; assay: Maximum percent change in conduction time (CT) at 1 uM concentration tested on Canine ventricular muscle fibre; type: functional, Canis lupus familiaris, Muscle tissue; how it was run: as §2
[28] = organism: Canis familiaris; assay: Percent change in repolarization at 10 Purkinje fibers.; value ranges from -1-49; type: functional, Canis lupus familiaris, Purkinje fiber; how it was run: as §3
[29] = organism: Canis familiaris; assay: Maximum percent change in functional refractory period (FRP) at 10 uM on Canine ventricular muscle fibre.; parameters: species or system Canis lupus familiaris, Muscle tissue; how it was run: as §2
[30] = organism: Canis familiaris; assay: Percent change from control in the functional refractory period (FRP) at 10 uM concentration on Canine ventricular muscle fibre.; parameters: species or system Canis lupus familiaris, Muscle tissue; how it was run: as §2
[31] = organism: Cavia porcellus; assay: Concentration of compound ( ) which gives a 20% decrease in contractile force was tested on papillary muscle of guinea pig, activity was expressed as EC-20.; NR is not reached.; type: functional; conditions: Muscle tissue; how it was run: as §4
[32] = organism: Canis familiaris; assay: Percent change from control in the rate of rise of phase 0 of the action potential at 10 uM concentration on Canine Purkinje fibers.; value ranges from -20 - -3; type: organism-based, Canis lupus familiaris, Purkinje fiber; conditions: dog, in vitro
[33] = organism: Canis familiaris; assay: The maximum percent change in action potential (Vmax) at concentration observed (100 uM) was tested on Canine Purkinje fibers; parameters: species or system Canis lupus familiaris, Purkinje fiber; conditions: dog; how it was run: as §3
[34] = organism: Canis familiaris; assay: The maximum percent change in action potential (Vmax) at concentration observed (30 uM ) was tested on Canine Purkinje fibers; parameters: species or system Canis lupus familiaris, Purkinje fiber; conditions: dog; how it was run: as §3
[35] = organism: Canis familiaris; assay: Maximum percent change in conduction time (CT) at 10 uM concentration tested on Canine ventricular muscle fibre; type: functional, Canis lupus familiaris, Muscle tissue; how it was run: as §2
[36] = organism: Canis familiaris; assay: Percent change from control in conduction time (CT) at 10 uM concentration tested on Canine ventricular muscle fibre.; value ranges from -20-2; type: functional, Canis lupus familiaris, Muscle tissue; how it was run: as §2
[37] = organism: Canis familiaris; assay: Percent change in repolarization at 10 Purkinje fibers.; value ranges from -13 - -3; type: functional, Canis lupus familiaris, Purkinje fiber; how it was run: as §3
[38] = organism: Canis familiaris; assay: Percent change from control in the functional refractory period (FRP) at 10 uM conc on Canine ventricular muscle fibre.; value ranges from -9-28; parameters: species or system Canis lupus familiaris, Muscle tissue; how it was run: as §2

CCN(CC)CCCNC(=O)c1c(O)cc(C)nc1C
Vmax [1]: 4.6% | Vmax [2]: 7% | Vmax [3]: -1% | CT [4]: -7% | CT [5]: Minimal | APD95 [6]: 5% | APD95 [7]: 4% | APD95 [8]: 15% | APD95 [9]: 5% | FRP [10]: 13% | EC20 [11]: Not reached

CCN(CC)CCCNC(=O)c1cc2cccc(OCc3ccccc3)c2[nH]1
Vmax [12]: -30.3% | Vmax [13]: -79% | Vmax [14]: -33% | Vmax [3]: -56% | CT [15]: -4% | CT [16]: -4% | APD95 [17]: 18% | APD95 [18]: -11% | APD95 [8]: -38% | APD95 [19]: -16.3% | FRP [20]: 20% | FRP [21]: 8% | FRP [22]: 7% | EC20 [23]: 8 µM

CCN(CC)CCNC(=O)c1[nH]c(C)c(C)c1C
Vmax [24]: -6.3% | Vmax [25]: -3% | Vmax [2]: -42% | Vmax [14]: -17% | CT [26]: 7% | CT [27]: -5% | CT [5]: Minimal | APD95 [17]: -9% | APD95 [8]: 12% | APD95 [28]: 19.7% | FRP [29]: 24% | FRP [30]: 24% | EC20 [31]: Not reached

CCN(CC)CCCNC(=O)c1cccc2[nH]ccc12
Vmax [32]: -11.3% | Vmax [33]: -31% | Vmax [34]: -15% and -39% | CT [4]: 12% | CT [35]: -7% | CT [36]: -8.8% | APD95 [17]: -26% | APD95 [18]: -3% | APD95 [8]: -22% | APD95 [37]: -7.7% | FRP [29]: 11% | FRP [38]: 10% | FRP [22]: 36%
